ChEMBL document CHEMBL1122925 (J Med Chem, 1985)
Values joined by “and” are separate entries in the source; they are usually repeats but may differ in a detail not shown here. Equal entries are not always repeated.

What was measured:
Vero [1] = experiment: The concentration required to inhibit the growth of viral plaques by 50% of control in plaque reduction assay; format: functional, cell-based; settings: Chlorocebus sabaeus
Procedure, shortened: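 HSV-1 plaque-reduction assay, H29 strain for most values and Mac strain for some. IC50 is the concentration that inhibits viral plaque growth by 50% relative to controls.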

[2] = test system: Thymidine kinase (Human herpesvirus 1); experiment: Ability (300 uM) to compete with 150 uM of [14C]ACV for binding sites on viral enzyme (HSV-1 TK); settings: Human alphaherpesvirus 1
[3] = test system: Thymidine kinase (Human herpesvirus 1); experiment: Relative substrate velocity was evaluated by using HSV-1 TK assay; settings: Human alphaherpesvirus 1
[4] = test system: Thymidine kinase (Human herpesvirus 1); experiment: Ability (300 uM) to compete with 150 uM of [14C]ACV for binding sites on viral enzyme, Mac strain (HSV-1 TK); settings: Human alphaherpesvirus 1
Vero [5] = experiment: Zone of inhibition of plaque formation in vero cells inoculated with HSV-1 virus along with disks containing 50 ug of compound; 11-50 mm zone of inhibition; format: functional, Chlorocebus sabaeus
Procedure, shortened: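 HSV-1 plaque-inhibition test in Vero cells, H29 strain for most values and Mac strain for some. Disks carry 50 μg of test compound. The read-out is the diameter of the zone without plaque formation, and a zone of 11–50 mm is scored (+).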

[6] = test system: Thymidine kinase (Human herpesvirus 1); experiment: Relative substrate velocity was evaluated against Mac strain by using HSV-1 TK assay; settings: Human alphaherpesvirus 1
[7] = test system: Thymidine kinase (Human herpesvirus 1); experiment: Relative substrate velocity was evaluated against H29 strain by using HSV-1 TK assay; settings: Human alphaherpesvirus 1
[8] = test system: Thymidine kinase (Human herpesvirus 1); experiment: Ability (300 uM) to compete with 150 uM of [14C]ACV for binding sites on H29 strain viral enzyme (HSV-1 TK); settings: Human alphaherpesvirus 1
[9] = biological target: T1, Thymidine kinase (Human alphaherpesvirus 1) (UniProt Q9QNF7); experiment: Relative substrate velocity was evaluated by using HSV-1 TK assay
T1 sequence (whole entry): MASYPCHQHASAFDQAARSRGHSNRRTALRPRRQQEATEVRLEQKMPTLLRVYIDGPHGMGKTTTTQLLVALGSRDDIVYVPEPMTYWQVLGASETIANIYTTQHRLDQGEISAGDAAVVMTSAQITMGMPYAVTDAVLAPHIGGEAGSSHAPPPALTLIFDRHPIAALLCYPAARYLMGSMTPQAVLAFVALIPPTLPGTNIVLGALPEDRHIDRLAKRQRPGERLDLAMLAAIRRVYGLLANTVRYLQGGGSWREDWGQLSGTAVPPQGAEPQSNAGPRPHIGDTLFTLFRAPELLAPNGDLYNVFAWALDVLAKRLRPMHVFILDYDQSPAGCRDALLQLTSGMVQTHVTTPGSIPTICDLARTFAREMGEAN

Compound | IC50 (Vero [1]) [µM] | inhibition [2] [%] | inhibition [4] [%] | further results
Nc1nc2c(ncn2COCCO)c(=O)[nH]1 [ACYCLOVIR] | 0.1 | – | – | –
NC(=O)c1ncn(COCCO)n1 | > 200 | 0 | – | –
Nc1nc(=O)ccn1COCCO | – | 0 | 7 | Relative substrate velocity [3]: < 3%
Nc1nc(O)c2ccn(COCCO)c2n1 | – | – | 6 | Relative substrate velocity [3]: 3%
NC(=O)c1ncn(COCCO)c1N | – | 1 | – | –
Nc1nc2c(cnn2COCCO)c(=O)[nH]1 | – | 0 | – | –
Nc1nc(O)c2nnn(COCCO)c2n1 | 129 | – | 23 | Zone of inhibition (Vero [5]): 11; Relative substrate velocity [6]: 5% and 9%; Relative substrate velocity [7]: 9%; inhibition [8]: 27%
Nc1nc(O)c2cc3ncn(COCCO)c3cc2n1 | – | 24 | – | Relative substrate velocity [9]: < 3%
